In one data set the target is albumin (Homo sapiens, UniProt P02768). Nature of the data set: Binding affinity to human serum albumin at 100 ug/mL after 3 hrs relative to control. The data set is classed as ADME. Particulars: read-out: PB (converted). Summed up: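 Peptide at 100 μg/mL in PBS (50 μL) was incubated with HSA-conjugated Sepharose resin for 3 h at 25 °C, then centrifuged (1000 rpm, 10 min). Unbound peptide in the supernatant was quantified by micro BCA assay. Nonspecific adsorption was corrected with NHS-inactivated, albumin-free resin.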

A short description of data set [1]: Half life in Sprague-Dawley rat plasma at 1000 ng/mL by LC-MS/MS analysis. The format is ADME, cell-free.
In data set [2] the target is Glucagon-like peptide 1 receptor (Homo sapiens, UniProt P43220). Nature of the data set: Activation of human GLP-1 receptor overexpressed in HEK293 cells assessed as cAMP accumulation after 20 mins by HTRF assay. The data set is classed as functional, cell-based. For orientation: cAMP levels reflect the balance of adenylyl cyclase and phosphodiesterase activity.
Chain of Glucagon-like peptide 1 receptor (P43220 whole entry): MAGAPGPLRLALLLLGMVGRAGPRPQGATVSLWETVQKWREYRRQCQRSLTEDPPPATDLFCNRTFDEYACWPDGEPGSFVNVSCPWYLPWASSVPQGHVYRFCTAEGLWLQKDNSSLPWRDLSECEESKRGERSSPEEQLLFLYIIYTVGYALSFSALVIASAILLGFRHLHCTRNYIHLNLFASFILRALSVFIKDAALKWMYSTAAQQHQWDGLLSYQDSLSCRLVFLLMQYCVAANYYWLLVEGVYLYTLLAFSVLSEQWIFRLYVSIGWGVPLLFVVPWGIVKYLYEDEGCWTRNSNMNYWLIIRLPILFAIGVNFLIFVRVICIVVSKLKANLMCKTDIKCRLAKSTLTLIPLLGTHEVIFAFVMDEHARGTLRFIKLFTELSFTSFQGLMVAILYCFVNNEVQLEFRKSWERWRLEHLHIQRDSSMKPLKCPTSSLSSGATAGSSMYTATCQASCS

Chain of albumin (P02768 whole entry): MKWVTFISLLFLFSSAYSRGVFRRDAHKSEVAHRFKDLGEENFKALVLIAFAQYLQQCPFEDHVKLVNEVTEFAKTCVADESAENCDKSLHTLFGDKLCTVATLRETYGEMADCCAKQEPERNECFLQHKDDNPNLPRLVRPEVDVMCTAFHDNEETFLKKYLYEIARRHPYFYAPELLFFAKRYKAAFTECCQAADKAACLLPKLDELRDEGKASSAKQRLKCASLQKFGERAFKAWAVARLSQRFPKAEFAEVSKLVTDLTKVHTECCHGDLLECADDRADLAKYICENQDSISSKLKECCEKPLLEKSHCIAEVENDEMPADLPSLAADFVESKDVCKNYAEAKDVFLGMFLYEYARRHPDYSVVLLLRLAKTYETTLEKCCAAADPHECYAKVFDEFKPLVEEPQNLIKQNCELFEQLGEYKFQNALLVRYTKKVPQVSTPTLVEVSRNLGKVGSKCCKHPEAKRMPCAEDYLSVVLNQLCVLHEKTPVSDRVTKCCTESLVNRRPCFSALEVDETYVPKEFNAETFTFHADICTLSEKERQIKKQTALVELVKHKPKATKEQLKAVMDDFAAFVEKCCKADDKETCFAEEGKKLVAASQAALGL

In the case of `CC[C@H](C)[C@H](NC(=O)[C@H](Cc1ccccc1)NC(=O)[C@H](CCC(=O)O)NC(=O)[C@H](CCCCN)NC(=O)[C@H](C)NC(=O)[C@H](C)NC(=O)[C@H](CCC(N)=O)NC(=O)CNC(=O)[C@H](CCC(=O)O)NC(=O)[C@H](CC(C)C)NC(=O)[C@H](Cc1ccc(O)cc1)NC(=O)[C@H](CO)NC(=O)[C@H](CO)NC(=O)[C@@H](NC(=O)[C@H](CC(=O)O)NC(=O)[C@H](CO)NC(=O)[C@@H](NC(=O)[C@H](Cc1ccccc1)NC(=O)[C@@H](NC(=O)CNC(=O)[C@H](CCC(=O)O)NC(=O)CNC(=O)[C@@H](N)Cc1cnc[nH]1)[C@@H](C)O)[C@@H](C)O)C(C)C)C(=O)N[C@@H](C)C(=O)N[C@@H](Cc1c[nH]c2ccccc12)C(=O)N[C@@H](CC(C)C)C(=O)N[C@H](C(=O)N[C@@H](CCCCN)C(=O)NCC(=O)N[C@@H](CCCNC(=N)N)C(N)=O)C(C)C`, the fraction unbound at 3 h, 100 ug/mL on albumin was 0.937. The half-life (in general, the time in which the quantity being followed falls by half) at 1000 ng/mL in data set [1] was 0.8 h.

For `CC[C@H](C)[C@H](NC(=O)[C@H](Cc1ccccc1)NC(=O)[C@H](CCC(=O)O)NC(=O)[C@H](CCCCN)NC(=O)[C@H](C)NC(=O)[C@H](C)NC(=O)[C@H](CCC(N)=O)NC(=O)CNC(=O)[C@H](CCC(=O)O)NC(=O)[C@H](CC(C)C)NC(=O)[C@H](Cc1ccc(O)cc1)NC(=O)[C@H](CO)NC(=O)[C@H](CO)NC(=O)[C@@H](NC(=O)[C@H](CC(=O)O)NC(=O)[C@H](CO)NC(=O)[C@@H](NC(=O)[C@H](Cc1ccccc1)NC(=O)[C@@H](NC(=O)CNC(=O)[C@H](CCC(=O)O)NC(=O)CNC(=O)[C@@H](N)Cc1cnc[nH]1)[C@@H](C)O)[C@@H](C)O)C(C)C)C(=O)N[C@@H](C)C(=O)N[C@@H](Cc1c[nH]c2ccccc12)C(=O)N[C@@H](CC(C)C)C(=O)N[C@H](C(=O)N[C@@H](CCCCN)C(=O)NCC(=O)N[C@@H](CCCNC(=N)N)C(=O)N[C@@H](CSC1CC(=O)N(CCCCCC(=O)Nc2ccc(C(c3c(O)c4ccccc4oc3=O)c3c(O)c4ccccc4oc3=O)cc2)C1=O)C(N)=O)C(C)C` (stereo partly specified), at albumin, the fraction unbound at 3 h, 100 ug/mL was 0.248. The compound further had a half-life at 1000 ng/mL in data set [1] of 18.6 h. Further, the EC50 (usually the concentration at which the effect is half-maximal) in data set [2] was 3.2 pM.

For `CC[C@H](C)[C@H](NC(=O)[C@H](Cc1ccccc1)NC(=O)[C@H](CCC(=O)O)NC(=O)[C@H](CCCCN)NC(=O)[C@H](C)NC(=O)[C@H](C)NC(=O)[C@H](CCC(N)=O)NC(=O)CNC(=O)[C@H](CCC(=O)O)NC(=O)[C@H](CC(C)C)NC(=O)[C@H](Cc1ccc(O)cc1)NC(=O)[C@H](CO)NC(=O)[C@H](CO)NC(=O)[C@@H](NC(=O)[C@H](CC(=O)O)NC(=O)[C@H](CO)NC(=O)[C@@H](NC(=O)[C@H](Cc1ccccc1)NC(=O)[C@@H](NC(=O)CNC(=O)[C@H](CCC(=O)O)NC(=O)CNC(=O)[C@@H](N)Cc1cnc[nH]1)[C@@H](C)O)[C@@H](C)O)C(C)C)C(=O)N[C@@H](C)C(=O)N[C@@H](Cc1c[nH]c2ccccc12)C(=O)N[C@@H](CC(C)C)C(=O)N[C@H](C(=O)N[C@@H](CSC1CC(=O)N(CCCCCC(=O)Nc2ccc(C(c3c(O)c4ccccc4oc3=O)c3c(O)c4ccccc4oc3=O)cc2)C1=O)C(=O)NCC(=O)N[C@@H](CCCNC(=N)N)C(N)=O)C(C)C` (stereo partly specified), on albumin, the fraction unbound at 3 h, 100 ug/mL was 0.198. In data set [1], this compound gave a half-life at 1000 ng/mL of 22.1 h. Also, in data set [2], the concentration for a half-maximal effect (EC50) came to 7.3 pM.

As to `CC[C@H](C)[C@H](NC(=O)[C@H](Cc1ccccc1)NC(=O)[C@H](CCC(=O)O)NC(=O)[C@H](CCCCN)NC(=O)[C@H](C)NC(=O)[C@H](C)NC(=O)[C@H](CCC(N)=O)NC(=O)CNC(=O)[C@H](CCC(=O)O)NC(=O)[C@H](CC(C)C)NC(=O)[C@H](Cc1ccc(O)cc1)NC(=O)[C@H](CO)NC(=O)[C@H](CSC1CC(=O)N(CCC(=O)Nc2ccc(C(c3c(O)c4ccccc4oc3=O)c3c(O)c4ccccc4oc3=O)cc2)C1=O)NC(=O)[C@@H](NC(=O)[C@H](CC(=O)O)NC(=O)[C@H](CO)NC(=O)[C@@H](NC(=O)[C@H](Cc1ccccc1)NC(=O)[C@@H](NC(=O)CNC(=O)[C@H](CCC(=O)O)NC(=O)CNC(=O)[C@@H](N)Cc1cnc[nH]1)[C@@H](C)O)[C@@H](C)O)C(C)C)C(=O)N[C@@H](C)C(=O)N[C@@H](Cc1c[nH]c2ccccc12)C(=O)N[C@@H](CC(C)C)C(=O)N[C@H](C(=O)N[C@@H](CCCCN)C(=O)NCC(=O)N[C@@H](CCCNC(=N)N)C(N)=O)C(C)C` (stereo partly specified), the fraction unbound at 3 h, 100 ug/mL on albumin is 0.31. For the same compound, the half-life at 1000 ng/mL in data set [1] was 13.6 h. In addition, the EC50 in data set [2] was found to be 26.1 pM.

With `CC[C@H](C)[C@H](NC(=O)[C@H](Cc1ccccc1)NC(=O)[C@H](CCC(=O)O)NC(=O)[C@H](CS)NC(=O)[C@H](C)NC(=O)[C@H](C)NC(=O)[C@H](CCC(N)=O)NC(=O)CNC(=O)[C@H](CCC(=O)O)NC(=O)[C@H](CC(C)C)NC(=O)[C@H](Cc1ccc(O)cc1)NC(=O)[C@H](CO)NC(=O)[C@H](CO)NC(=O)[C@@H](NC(=O)[C@H](CC(=O)O)NC(=O)[C@H](CO)NC(=O)[C@@H](NC(=O)[C@H](Cc1ccccc1)NC(=O)[C@@H](NC(=O)CNC(=O)[C@H](CCC(=O)O)NC(=O)CNC(=O)[C@@H](N)Cc1cnc[nH]1)[C@@H](C)O)[C@@H](C)O)C(C)C)C(=O)N[C@@H](C)C(=O)N[C@@H](Cc1c[nH]c2ccccc12)C(=O)N[C@@H](CC(C)C)C(=O)N[C@H](C(=O)N[C@@H](CCCCN)C(=O)NCC(=O)N[C@@H](CCCNC(=N)N)C(N)=O)C(C)C`, the fraction unbound at 3 h, 100 ug/mL on albumin was 0.949. In data set [1], this compound gave a half-life at 1000 ng/mL of 0.7 h. Also, in data set [2], the EC50 amounted to 3.2 pM.

Take `CC[C@H](C)[C@H](NC(=O)[C@H](Cc1ccccc1)NC(=O)[C@H](CCC(=O)O)NC(=O)[C@H](CCCCN)NC(=O)[C@H](C)NC(=O)[C@H](C)NC(=O)[C@H](CCC(N)=O)NC(=O)CNC(=O)[C@H](CCC(=O)O)NC(=O)[C@H](CC(C)C)NC(=O)[C@H](Cc1ccc(O)cc1)NC(=O)[C@H](CO)NC(=O)[C@H](CO)NC(=O)[C@@H](NC(=O)[C@H](CC(=O)O)NC(=O)[C@H](CO)NC(=O)[C@@H](NC(=O)[C@H](Cc1ccccc1)NC(=O)[C@@H](NC(=O)CNC(=O)[C@H](CCC(=O)O)NC(=O)CNC(=O)[C@@H](N)Cc1cnc[nH]1)[C@@H](C)O)[C@@H](C)O)C(C)C)C(=O)N[C@@H](C)C(=O)N[C@@H](Cc1c[nH]c2ccccc12)C(=O)N[C@@H](CC(C)C)C(=O)N[C@H](C(=O)N[C@@H](CSC1CC(=O)N(CCC(=O)Nc2ccc(C(c3c(O)c4ccccc4oc3=O)c3c(O)c4ccccc4oc3=O)cc2)C1=O)C(=O)NCC(=O)N[C@@H](CCCNC(=N)N)C(N)=O)C(C)C` (stereo partly specified): the fraction unbound at 3 h, 100 ug/mL on albumin was 0.273. The same compound showed a half-life at 1000 ng/mL in data set [1] of 19.3 h. In addition, the EC50 in data set [2] was determined as 6.5 pM.

For the compound `CC[C@H](C)[C@H](NC(=O)[C@H](Cc1ccccc1)NC(=O)[C@H](CCC(=O)O)NC(=O)[C@H](CCCCN)NC(=O)[C@H](C)NC(=O)[C@H](C)NC(=O)[C@H](CCC(N)=O)NC(=O)CNC(=O)[C@H](CCC(=O)O)NC(=O)[C@H](CC(C)C)NC(=O)[C@H](Cc1ccc(O)cc1)NC(=O)[C@H](CO)NC(=O)[C@H](CO)NC(=O)[C@@H](NC(=O)[C@H](CC(=O)O)NC(=O)[C@H](CO)NC(=O)[C@@H](NC(=O)[C@H](Cc1ccccc1)NC(=O)[C@@H](NC(=O)CNC(=O)[C@H](CCC(=O)O)NC(=O)CNC(=O)[C@@H](N)Cc1cnc[nH]1)[C@@H](C)O)[C@@H](C)O)C(C)C)C(=O)N[C@@H](C)C(=O)N[C@@H](Cc1c[nH]c2ccccc12)C(=O)N[C@@H](CC(C)C)C(=O)N[C@H](C(=O)N[C@@H](CS)C(=O)NCC(=O)N[C@@H](CCCNC(=N)N)C(N)=O)C(C)C`, the fraction unbound at 3 h, 100 ug/mL at albumin is 0.939. Besides, the half-life at 1000 ng/mL in data set [1] is 0.6 h. For the same compound, the EC50 in data set [2] stood at 4.9 pM.

Consider `CC[C@H](C)[C@H](NC(=O)[C@H](Cc1ccccc1)NC(=O)[C@H](CCC(=O)O)NC(=O)[C@H](CCCCN)NC(=O)[C@H](C)NC(=O)[C@H](C)NC(=O)[C@H](CCC(N)=O)NC(=O)CNC(=O)[C@H](CCC(=O)O)NC(=O)[C@H](CC(C)C)NC(=O)[C@H](Cc1ccc(O)cc1)NC(=O)[C@H](CO)NC(=O)[C@H](CS)NC(=O)[C@@H](NC(=O)[C@H](CC(=O)O)NC(=O)[C@H](CO)NC(=O)[C@@H](NC(=O)[C@H](Cc1ccccc1)NC(=O)[C@@H](NC(=O)CNC(=O)[C@H](CCC(=O)O)NC(=O)CNC(=O)[C@@H](N)Cc1cnc[nH]1)[C@@H](C)O)[C@@H](C)O)C(C)C)C(=O)N[C@@H](C)C(=O)N[C@@H](Cc1c[nH]c2ccccc12)C(=O)N[C@@H](CC(C)C)C(=O)N[C@H](C(=O)N[C@@H](CCCCN)C(=O)NCC(=O)N[C@@H](CCCNC(=N)N)C(N)=O)C(C)C`, for which the fraction unbound at 3 h, 100 ug/mL on albumin was 0.922. The half-life at 1000 ng/mL in data set [1] was 1.1 h. Besides, the EC50 in data set [2] was 6.4 pM.

Turning to `CC[C@H](C)[C@H](NC(=O)[C@H](Cc1ccccc1)NC(=O)[C@H](CCC(=O)O)NC(=O)[C@H](CCCCN)NC(=O)[C@H](C)NC(=O)[C@H](C)NC(=O)[C@H](CCC(N)=O)NC(=O)CNC(=O)[C@H](CCC(=O)O)NC(=O)[C@H](CC(C)C)NC(=O)[C@H](Cc1ccc(O)cc1)NC(=O)[C@H](CO)NC(=O)[C@H](CO)NC(=O)[C@@H](NC(=O)[C@H](CC(=O)O)NC(=O)[C@H](CO)NC(=O)[C@@H](NC(=O)[C@H](Cc1ccccc1)NC(=O)[C@@H](NC(=O)CNC(=O)[C@H](CCC(=O)O)NC(=O)CNC(=O)[C@@H](N)Cc1cnc[nH]1)[C@@H](C)O)[C@@H](C)O)C(C)C)C(=O)N[C@@H](C)C(=O)N[C@@H](Cc1c[nH]c2ccccc12)C(=O)N[C@@H](CC(C)C)C(=O)N[C@H](C(=O)N[C@@H](CCCCN)C(=O)NCC(=O)N[C@@H](CCCNC(=N)N)C(=O)N[C@@H](CSC1CC(=O)N(CCC(=O)Nc2ccc(C(c3c(O)c4ccccc4oc3=O)c3c(O)c4ccccc4oc3=O)cc2)C1=O)C(N)=O)C(C)C` (stereo partly specified), the fraction unbound at 3 h, 100 ug/mL on albumin was 0.332. Besides, in data set [1], the half-life at 1000 ng/mL is 9.7 h. Besides, the EC50 in data set [2] was 3 pM.

Source of the values: ChEMBL document CHEMBL3108706, “Design, synthesis, and biological activity of novel dicoumarol glucagon-like peptide 1 conjugates” (J Med Chem, 2013).
